≈ marks a conversion by molar mass, not a printed value. Calls of active or inactive are those of the source. No cut-off for these calls is given here.
Tests used:
Type in all cases: functional
[1] = system: Escherichia coli; assay: Antimicrobial activity against Escherichia coli after 24 hrs by spectrophotometry
Outline: (§1)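 Broth MIC read turbidimetrically. Bacteria were pre-cultured 24 h at 37 °C in LB, then held at 4 °C. Compounds active in an agar-well pre-screen (20 mg/ml DMSO, 100 µl per well, 37 °C 24 h) went forward. Dilutions of 1, 5, 10, 15 and 20 mg/ml DMSO from stock were made up to 10 ml LB and inoculated with 10 µl suspension. Triplicate tubes, 37 °C for 24 h, spectrophotometric growth read-out.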

[2] = system: Bacillus thuringiensis; assay: Antimicrobial activity against Bacillus thuringiensis after 24 hrs by spectrophotometry; outline: as §1
[3] = system: Escherichia coli; assay: Ratio of tetracycline MIC to compound MIC for Escherichia coli
[4] = system: Bacillus thuringiensis; assay: Ratio of tetracycline MIC to compound MIC for Bacillus thuringiensis

CCOC(=O)C1C(c2ccc(OC)cc2)NC(=S)NC1(O)C(F)(F)F (stereo not given)
MIC [1]: ≥ 15 mg/mL | MIC [2]: ≥ 15 mg/mL | Ratio [3]: 6 | Ratio [4]: 6

CCOC(=O)C1C(c2ccc(F)cc2)NC(=S)NC1(O)C(F)(F)F (stereo not given)
Activity [1]: inactive | Activity [2]: inactive

CCOC(=O)C1C(c2ccc(C)cc2)NC(=S)NC1(O)C(F)(F)F (stereo not given)
MIC [1]: ≥ 20 mg/mL | MIC [2]: ≥ 20 mg/mL | Ratio [3]: 6 | Ratio [4]: 6

CCOC(=O)C1C(c2ccc(Cl)cc2)NC(=O)NC1(O)C(F)(F)F (stereo not given)
MIC [1]: ≥ 15 mg/mL | MIC [2]: ≥ 15 mg/mL | Ratio [3]: 6 | Ratio [4]: 6

CCOC(=O)C1C(c2ccc(O)cc2)NC(=S)NC1(O)C(F)(F)F (stereo not given)
MIC [1]: ≥ 20 mg/mL | MIC [2]: ≥ 20 mg/mL | Ratio [3]: 6 | Ratio [4]: 6

CCOC(=O)C1C(c2ccccc2)NC(=O)NC1(O)C(F)(F)F (stereo not given)
Activity [1]: inactive | Activity [2]: inactive

CN(C)[C@@H]1C(O)=C(C(N)=O)C(=O)[C@@]2(O)C(O)=C3C(=O)c4c(O)cccc4[C@@](C)(O)[C@H]3C[C@@H]12 [TETRACYCLINE]
MIC [2]: 75 mg/mL (≈ 169 mM)

CCOC(=O)C1C(c2ccc(C)cc2)NC(=O)NC1(O)C(F)(F)F (stereo not given)
MIC [1]: ≥ 20 mg/mL | MIC [2]: ≥ 20 mg/mL | Ratio [3]: 6 | Ratio [4]: 6

CCOC(=O)C1C(c2ccccc2)NC(=S)NC1(O)C(F)(F)F (stereo not given)
MIC [1]: ≥ 15 mg/mL | MIC [2]: ≥ 15 mg/mL | Ratio [3]: 6 | Ratio [4]: 6

CCOC(=O)C1C(c2ccc([N+](=O)[O-])cc2)NC(=O)NC1(O)C(F)(F)F (stereo not given)
Activity [1]: inactive | Activity [2]: inactive

CCOC(=O)C1C(c2cccs2)NC(=O)NC1(O)C(F)(F)F (stereo not given)
MIC [1]: ≥ 20 mg/mL | MIC [2]: ≥ 20 mg/mL | Ratio [3]: 6 | Ratio [4]: 6

CCOC(=O)C1C(c2ccc(O)cc2)NC(=O)NC1(O)C(F)(F)F (stereo not given)
MIC [1]: ≥ 20 mg/mL | MIC [2]: ≥ 20 mg/mL | Ratio [3]: 6 | Ratio [4]: 6

CCOC(=O)C1C(c2ccc(N(C)C)cc2)NC(=S)NC1(O)C(F)(F)F (stereo not given)
MIC [1]: ≥ 20 mg/mL | MIC [2]: ≥ 20 mg/mL | Ratio [3]: 6 | Ratio [4]: 6

CCOC(=O)C1C(c2ccc(Cl)cc2)N=C(S)NC1(O)C(F)(F)F (stereo not given)
Activity [1]: inactive | Activity [2]: inactive

Reference: ChEMBL document CHEMBL1909517, “Green synthesis and antimicrobial evaluation of some new trifluoromethyl-substituted hexahydropyrimidines by grinding” (2011)
